Reference: publication PMC2882864 (Cancer research, 2010)

How the values were obtained:
Human RPA = Human RPA (Homo sapiens, UniProt P27694); assay: EMSA of RPA binding to 5'-32P-labeled 34-base ssDNA; settings: for inhibition of RPA DNA binding in vitro (in words): EMSA
In short: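 Purified human RPA (25 nM) with 25 nM 5'-32P-labelled 34-base DNA in 20 µL reactions; test compound dissolved in DMSO. Bound and free DNA were resolved by electrophoretic mobility shift.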

[1] = test system: Xeroderma Pigmentosum Group A protein (XPA); assay: XPA DNA binding in an ELISA format; settings: data not shown
H460 NSCLC cell line = assay: Annexin V/PI flow cytometry cell viability; format: cell-based; settings: H460, increasing concentrations, 48 hours
[2] = test system: peripheral blood mononuclear cells (PBMCs); assay: Cytotoxicity in freshly isolated PBMCs; format: cell-based; settings: freshly isolated non-cancerous cells, data not shown
H460 cells [3] = assay: Combination index analysis with cisplatin or etoposide; format: cell-based; settings: H460, 48 hours, all fractions of cells affected
In short: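 H460 cells plated at 1 × 10⁴ cells/cm² for 24 h, then treated concurrently with increasing concentrations of cisplatin or etoposide plus test compound (DMSO stock) for 48 h. Adherent and non-adherent cells were collected and stained with annexin V-FITC/PI, then read by flow cytometry. The combination index was derived by Chou–Talalay analysis across fractions of cells affected.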

H460 cells [4] = assay: Cell cycle distribution; format: cell-based
In short: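 H460 cells arrested with 0.8 µg/mL nocodazole for 12 h, washed, then given vehicle or 100 µM test compound for 4, 8 or 12 h; asynchronous cells treated 3 h. 10 µM BrdU added for final 2 h (released) or final hour (asynchronous). Fixed in 70% EtOH; PI 1 µg/mL with RNaseA; DNA denatured in 2 M HCl; anti-BrdU then AlexaFluor 488 secondary; FL2-A (PI) and FL1 (BrdU) flow read-out.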

RPA in H460 cells = assay: Indirect immunofluorescence of RPA p34; format: cell-based; settings: H460, 50 µM, 3 hours, versus vehicle
In short: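 H460 cells on chamber slides got test compound or vehicle for 3 h. They were fixed in 4% paraformaldehyde (25 °C, 3 min) and permeabilised in 0.2% Triton X-100 (2 min, 4 °C), then blocked in 15% FBS for 1 h. Staining: anti-RPA p34 (1:500, 1 h), Alexa Fluor-594 anti-mouse (1:300, 1 h), then 300 nM DAPI. Imaged by fluorescence microscopy; staining quantified by image analysis.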

[5] = test system: RPA foci / DNA-PKcs phosphorylation; assay: Etoposide-induced RPA foci and DNA-PKcs serine 2056 phosphorylation; format: cell-based; settings: co-treatment with etoposide

Human RPA, sequence (P27694 whole entry): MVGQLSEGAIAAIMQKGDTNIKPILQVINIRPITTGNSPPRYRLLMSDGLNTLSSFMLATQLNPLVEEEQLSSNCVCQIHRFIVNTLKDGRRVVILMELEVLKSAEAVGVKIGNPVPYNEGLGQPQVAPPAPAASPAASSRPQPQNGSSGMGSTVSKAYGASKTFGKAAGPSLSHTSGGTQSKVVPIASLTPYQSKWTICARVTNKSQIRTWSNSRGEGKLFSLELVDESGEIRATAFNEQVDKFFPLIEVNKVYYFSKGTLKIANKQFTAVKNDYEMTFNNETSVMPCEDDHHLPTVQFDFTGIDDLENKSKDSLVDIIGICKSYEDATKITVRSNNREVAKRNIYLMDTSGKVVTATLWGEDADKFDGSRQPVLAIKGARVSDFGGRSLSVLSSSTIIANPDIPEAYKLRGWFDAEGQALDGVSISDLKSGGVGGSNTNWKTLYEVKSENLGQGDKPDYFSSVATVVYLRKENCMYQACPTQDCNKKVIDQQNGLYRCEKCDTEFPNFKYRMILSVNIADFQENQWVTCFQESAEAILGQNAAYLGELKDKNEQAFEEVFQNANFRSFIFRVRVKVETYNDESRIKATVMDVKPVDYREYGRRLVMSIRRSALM
Human RPA, sequence (P15927 whole entry partner): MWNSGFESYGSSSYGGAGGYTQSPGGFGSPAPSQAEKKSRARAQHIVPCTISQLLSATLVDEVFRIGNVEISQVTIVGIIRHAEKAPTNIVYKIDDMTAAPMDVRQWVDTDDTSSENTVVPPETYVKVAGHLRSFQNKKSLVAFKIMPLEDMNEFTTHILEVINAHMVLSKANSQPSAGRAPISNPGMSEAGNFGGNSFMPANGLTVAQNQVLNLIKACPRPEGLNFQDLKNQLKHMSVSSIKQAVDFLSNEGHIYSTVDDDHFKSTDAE
Human RPA, sequence (P35244 whole entry partner): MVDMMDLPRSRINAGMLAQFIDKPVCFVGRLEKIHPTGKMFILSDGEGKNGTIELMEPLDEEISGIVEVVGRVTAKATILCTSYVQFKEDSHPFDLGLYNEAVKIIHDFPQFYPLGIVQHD

Row | SMILES | competition of RPA from pre-bound DNA (Human RPA; data not shown) | effect on XPA binding [1] | PI staining (membrane integrity) (H460 NSCLC cell line) | annexin V staining (apoptosis) (H460 NSCLC cell line) | cytotoxic activity in PBMCs [2] | interaction with etoposide (combination index analysis) (H460 cells [3]) | BrdU incorporation after release from nocodazole arrest (H460 cells [4]; H460, 100 µM, 10 µM BrdU final 2 hours) | S-phase entry after release from nocodazole G2 arrest (H460 cells [4]; H460, 100 µM, 12 hours post release) | BrdU incorporation in asynchronous cells (H460 cells [4]; H460, 3 hours treatment, BrdU final hour) | cell cycle distribution (H460 cells [4]; H460, 48 hours) | intensity of RPA staining (RPA in H460 cells) | etoposide-induced RPA foci and DNA-PKcs phosphorylation on co-treatment [5] | inhibition of RPA DNA binding in vitro (in words) (Human RPA)
1 | CCOc1ccc2cc(C3CC(c4ccc(Br)cc4)=NN3C(=O)CCC(=O)O)c(Cl)nc2c1 (centres unmarked) [TDRL-505] | unable to compete RPA away from DNA | no inhibitory activity was observed | concentration dependent increase | Minimal annexin V staining | minimal cytotoxic activity | synergistic activity | no BrdU incorporation was observed | did not enter S-phase | small but distinct differences | increase in the proportion of cells in G1-phase | decrease in the intensity of RPA staining | slight increase | 
2 | CCN(CC)c1ccc(C2CC(c3ccc(Br)cc3)=NN2C(=O)CCC(=O)O)cc1 (centres unmarked) [TDRL-518] |  |  |  |  |  |  |  |  |  |  |  |  | no inhibition
3 | COc1ccc(-c2nn(-c3ccccc3)cc2C2CC(c3ccc(Br)cc3)=NN2C(=O)CCC(=O)O)cc1 (centres unmarked) [TDRL-523] |  |  |  |  |  |  |  |  |  |  |  |  | modest in vitro RPA inhibition
